Reference: ChEMBL document CHEMBL1123986, “Oral absorption of cephalosporin antibiotics. 2. Expanded structure-activity relationships of 7-(arylacetamido)-3-substituted cephalosporins” (1988)
Converted amounts (≈) assume the structure as drawn.

Legend:
Salmonella typhi = assay: Minimum inhibitory concentration against Salmonella typhi; format: functional, Salmonella enterica subsp. enterica serovar Typhi; conditions: Salmonella enterica
Klebsiella pneumoniae = assay: Minimum inhibitory concentration against Klebsiella pneumoniae; format: functional
How it was run: (§1)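 Agar dilution MIC in μg/mL. […] Organisms not run are marked not tested.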

Staphylococcus aureus = assay: Minimum inhibitory concentration against Staphylococcus aureus; format: functional; how it was run: as §1
Streptococcus pneumoniae = assay: Minimum inhibitory concentration against Streptococcus pneumoniae; format: functional; how it was run: as §1
Streptococcus pyogenes = assay: Minimum inhibitory concentration against Streptococcus pyogenes; format: functional; how it was run: as §1
Klebsiella aerogenes = assay: Minimum inhibitory concentration against Enterobacter aerogenes; format: functional; how it was run: as §1
Escherichia coli = assay: Minimum inhibitory concentration against Escherichia coli; format: functional; how it was run: as §1
Haemophilus influenzae [1] = assay: (§2) Minimum inhibitory concentration against Haemophilus influenzae; format: functional; how it was run: as §1
Haemophilus influenzae [2] = assay: as §2; format: functional; how it was run: as §1; remark: listed apart in the source

Compound	MIC (Salmonella typhi) [µg/mL]	MIC (Klebsiella pneumoniae) [µg/mL]	MIC (Staphylococcus aureus) [µg/mL]	MIC (Streptococcus pneumoniae) [µg/mL]	MIC (Streptococcus pyogenes) [µg/mL]	MIC (Klebsiella aerogenes) [µg/mL]	MIC (Escherichia coli) [µg/mL]	MIC (Haemophilus influenzae [1]) [µg/mL]	MIC (Haemophilus influenzae [2]) [µg/mL]
COC1=C(C(=O)O)N2C(=O)[C@@H](NC(=O)Cc3noc(C(Cl)(Cl)Cl)n3)[C@H]2SC1	> 128	> 128	16 (≈ 35 µM)	4 (≈ 8.74 µM)	4 (≈ 8.74 µM)	> 128	> 128	32 (≈ 69.9 µM)	32 (≈ 69.9 µM)
O=C(Cc1ccc(O)cc1)N[C@@H]1C(=O)N2C(C(=O)O)=C(Cl)CS[C@H]12	8 (≈ 21.7 µM)	–	–	0.25 (≈ 0.678 µM)	–	–	–	–	–
O=C(COc1ccccc1)N[C@@H]1C(=O)N2C(C(=O)O)=C(Cl)CS[C@H]12	64 (≈ 174 µM)	–	–	0.125 (≈ 0.339 µM)	–	–	–	–	–
O=C(Cc1noc(C(Cl)(Cl)Cl)n1)N[C@@H]1C(=O)N2C(C(=O)O)=CCS[C@H]12	16 (≈ 37.4 µM)	32 (≈ 74.8 µM)	2 (≈ 4.68 µM)	2 (≈ 4.68 µM)	2 (≈ 4.68 µM)	128 (≈ 299 µM)	32 (≈ 74.8 µM)	32 (≈ 74.8 µM)	16 (≈ 37.4 µM)
COc1ccc(CC(=O)N[C@@H]2C(=O)N3C(C(=O)O)=C(Cl)CS[C@H]23)cc1OC	128 (≈ 310 µM)	128 (≈ 310 µM)	0.25 (≈ 0.606 µM)	0.06 (≈ 0.145 µM)	0.3 (≈ 0.727 µM)	> 128	128 (≈ 310 µM)	1 (≈ 2.42 µM)	0.5 (≈ 1.21 µM)
O=C(Cc1csc2ccc(Cl)cc12)N[C@@H]1C(=O)N2C(C(=O)O)=C(Cl)CS[C@H]12	128 (≈ 289 µM)	64 (≈ 144 µM)	–	0.015 (≈ 0.0338 µM)	–	–	128 (≈ 289 µM)	2 (≈ 4.51 µM)	–
Nc1n[nH]c(SCC(=O)N[C@@H]2C(=O)N3C(C(=O)O)=C(Cl)CS[C@H]23)n1	8 (≈ 20.5 µM)	8 (≈ 20.5 µM)	4 (≈ 10.2 µM)	2 (≈ 5.12 µM)	1 (≈ 2.56 µM)	> 128	16 (≈ 40.9 µM)	4 (≈ 10.2 µM)	2 (≈ 5.12 µM)
Nc1ccc(CC(=O)N[C@@H]2C(=O)N3C(C(=O)O)=C(Cl)CS[C@H]23)cc1	2 (≈ 5.44 µM)	2 (≈ 5.44 µM)	0.5 (≈ 1.36 µM)	0.125 (≈ 0.34 µM)	0.06 (≈ 0.163 µM)	128 (≈ 348 µM)	16 (≈ 43.5 µM)	1 (≈ 2.72 µM)	0.5 (≈ 1.36 µM)
COc1ccc(CC(=O)N[C@@H]2C(=O)N3C(C(=O)O)=C(Cl)CS[C@H]23)cc1	32 (≈ 83.6 µM)	32 (≈ 83.6 µM)	0.5 (≈ 1.31 µM)	0.125 (≈ 0.327 µM)	0.125 (≈ 0.327 µM)	> 128	64 (≈ 167 µM)	1 (≈ 2.61 µM)	1 (≈ 2.61 µM)
CO/N=C/c1ccc(OCC(=O)N[C@@H]2C(=O)N3C(C(=O)O)=C(Cl)CS[C@H]23)cc1	> 128	> 128	0.25 (≈ 0.587 µM)	0.06 (≈ 0.141 µM)	0.03 (≈ 0.0704 µM)	> 128	> 128	4 (≈ 9.39 µM)	1 (≈ 2.35 µM)
COc1ccccc1CC(=O)N[C@@H]1C(=O)N2C(C(=O)O)=C(Cl)CS[C@H]12	> 128	> 128	1 (≈ 2.61 µM)	1 (≈ 2.61 µM)	1 (≈ 2.61 µM)	> 128	> 128	2 (≈ 5.22 µM)	1 (≈ 2.61 µM)
O=C(Cc1ccc(Cl)cc1)N[C@@H]1C(=O)N2C(C(=O)O)=C(Cl)CS[C@H]12	64 (≈ 165 µM)	128 (≈ 331 µM)	0.25 (≈ 0.646 µM)	0.125 (≈ 0.323 µM)	0.06 (≈ 0.155 µM)	> 128	64 (≈ 165 µM)	1 (≈ 2.58 µM)	0.5 (≈ 1.29 µM)
